The nature of test [1]: Cytotoxicity against human PL45 cells after 56 hrs by [3H]thymidine uptake assay. In kind it is functional. In short, it runs like this:
(§1)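 Cells seeded at 2000–2500/well in DMEM with L-glutamine, 10% FBS and 1% penicillin-streptomycin. […] After 56 h, 3H-thymidine was added for 16 h more (72 h total), then cells were harvested and counted (CPM). Inhibition = 1 − CPM treated/DMSO; IC50 taken from curves, mean and SEM.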

Test [2] has as its system BXPC-3. Briefly: Cytotoxicity against human BxPC3 cells after 56 hrs by [3H]thymidine uptake assay. In kind it is functional. In short, it runs like this: as §1

Square brackets hold non-standard residues; d marks the D form. Peptide text beside a SMILES is read from it. * marks the point of attachment. dNMeF = CN[C@H](Cc1ccccc1)C(=O)O; Cbz = O=C(OCc1ccccc1)*

On to `CC(C)C[C@@H]1NC(=O)[C@H](Cc2ccccc2)NC(=O)[C@H](CC(C)C)NC(=O)[C@H](C(C)C)NC(=O)[C@H](CC(C)C)NC1=O`, for which the “growth inhibition (GI)” value in test [1] is listed as 25%; in test [2], 42%.

With `CC(C)C[C@@H]1NC(=O)[C@H](Cc2ccccc2)NC(=O)[C@H](CC(C)C)NC(=O)[C@H](C(C)C)N(C)C(=O)[C@H](CC(C)C)NC1=O`, the results for the “growth inhibition (GI)” value in test [1] and in test [2] were 20% and 28%, respectively.

`CC(C)C[C@@H]1NC(=O)[C@H](Cc2ccccc2)NC(=O)[C@@H](CC(C)C)NC(=O)[C@@H](C(C)C)NC(=O)[C@H](CC(C)C)NC1=O`: the “growth inhibition (GI)” value in test [1] came out at 41%; in test [2] it was 33%.

In the case of `CC(C)C[C@@H]1NC(=O)[C@H](CC(C)C)NC(=O)[C@@H](Cc2ccccc2)NC(=O)[C@@H](CC(C)C)NC(=O)[C@@H](C(C)C)NC1=O`, the “growth inhibition (GI)” value came to 44% in test [1] and 42% in test [2].

Consider `CC(C)C[C@@H]1NC(=O)[C@H](CC(C)C)N(C)C(=O)[C@H](Cc2ccccc2)NC(=O)[C@H](CC(C)C)N(C)C(=O)[C@H](C(C)C)NC1=O`, for which the figures for the “growth inhibition (GI)” value in test [1] and in test [2] were 38% and 9%, respectively.

Consider `CC(C)C[C@@H]1NC(=O)[C@H](C(C)C)NC(=O)[C@H](CC(C)C)NC(=O)[C@H](CC(C)C)N(C)C(=O)[C@H](Cc2ccccc2)NC1=O`, for which the “growth inhibition (GI)” value in test [1] worked out at 44%; in test [2], 47%.

With `CC(C)C[C@@H]1NC(=O)[C@H](Cc2ccccc2)NC(=O)[C@@H](Cc2ccccc2)N(C)C(=O)[C@H](C(C)C)NC(=O)[C@H](CC(C)C)NC1=O`, the “growth inhibition (GI)” value came out at 51% in test [1] and 35% in test [2].

`CC(C)C[C@@H]1NC(=O)[C@H](Cc2ccccc2)NC(=O)[C@@H](Cc2ccccc2)NC(=O)[C@H](C(C)C)NC(=O)[C@H](CC(C)C)NC1=O`: the “growth inhibition (GI)” value amounted to 39% in test [1] and 55% in test [2].

Turning to `CC(C)C[C@@H]1NC(=O)[C@H](Cc2ccccc2)NC(=O)[C@H](CC(C)C)NC(=O)[C@@H](C(C)C)NC(=O)[C@H](CC(C)C)NC1=O`, the results for the “growth inhibition (GI)” value in test [1] and in test [2] were 45% and 22%, respectively.

For the molecule `CC(C)C[C@@H]1NC(=O)[C@H](C(C)C)NC(=O)[C@H](CC(C)C)NC(=O)[C@@H](CC(C)C)N(C)C(=O)[C@H](Cc2ccccc2)NC1=O`, the “growth inhibition (GI)” value came out at 49% in test [1] and 43% in test [2].

Turning to `CC(C)C[C@@H]1NC(=O)[C@H](CC(C)C)NC(=O)[C@@H](Cc2ccccc2)NC(=O)[C@H](CC(C)C)NC(=O)[C@H](C(C)C)NC1=O`, the “growth inhibition (GI)” value in test [1] is given as 22%; in test [2] it was 55%.

Take `CC(C)C[C@@H]1NC(=O)[C@H](C(C)C)NC(=O)[C@H](CC(C)C)NC(=O)[C@@H](CC(C)C)NC(=O)[C@H](Cc2ccccc2)NC1=O`: the “growth inhibition (GI)” value in test [1] and in test [2] was 29% throughout.

Take `CC(C)C[C@@H]1NC(=O)[C@H](Cc2ccccc2)NC(=O)[C@@H](CC(C)C)NC(=O)[C@H](C(C)C)NC(=O)[C@H](CC(C)C)NC1=O`: the “growth inhibition (GI)” value came out at 41% in test [1] and 34% in test [2].

Regarding `CC(C)C[C@@H]1NC(=O)[C@@H](CC(C)C)NC(=O)[C@H](Cc2ccccc2)NC(=O)[C@H](CC(C)C)NC(=O)[C@@H](C(C)C)NC1=O`, the “growth inhibition (GI)” value in test [1] was found to be 32%; in test [2], 30%.

Regarding `CC(C)C[C@H]1NC(=O)[C@@H](Cc2ccccc2)NC(=O)[C@@H](CC(C)C)NC(=O)[C@@H](C(C)C)NC(=O)[C@@H](CC(C)C)NC1=O`, the “growth inhibition (GI)” value worked out at 17% in test [1] and 30% in test [2].

Take `CC(C)C[C@@H]1C(=O)N[C@H](CC(C)C)C(=O)N[C@H](C(C)C)C(=O)N[C@H](CC(C)C)C(=O)N[C@H](Cc2ccccc2)C(=O)N1C`: the “growth inhibition (GI)” value in test [1] is reported as 43%; in test [2] it was 33%.

With `CC(C)C[C@H]1NC(=O)[C@@H](Cc2ccccc2)NC(=O)[C@@H](CC(C)C)NC(=O)[C@@H](C(C)C)N(C)C(=O)[C@@H](CC(C)C)NC1=O`, the “growth inhibition (GI)” value in test [1] is 6%; in test [2], 31%.

On to `CC(C)C[C@@H]1NC(=O)[C@H](Cc2ccccc2)NC(=O)[C@H](CC(C)C)NC(=O)[C@H](C(C)C)NC(=O)[C@@H](CC(C)C)NC1=O`, for which the “growth inhibition (GI)” value in test [1] and in test [2] was 0% each time.

As for `CC(C)C[C@@H]1NC(=O)[C@H](C(C)C)NC(=O)[C@@H](CC(C)C)NC(=O)[C@@H](CC(C)C)NC(=O)[C@H](Cc2ccccc2)NC1=O`, the “growth inhibition (GI)” value is on record as 14% in test [1] and 0% in test [2].

Consider `CC(C)C[C@@H]1NC(=O)[C@@H](C(C)C)N(C)C(=O)[C@H](CC(C)C)NC(=O)[C@@H](CC(C)C)NC(=O)[C@H](Cc2ccccc2)NC1=O`, for which the “growth inhibition (GI)” value in test [1] was 21%; in test [2], 35%.

On to `CC(C)C[C@@H]1NC(=O)[C@H](Cc2ccccc2)NC(=O)[C@H](CC(C)C)NC(=O)[C@@H](C(C)C)N(C)C(=O)[C@H](CC(C)C)NC1=O`, for which the entries for the “growth inhibition (GI)” value in test [1] and in test [2] were 29% and 34%, respectively.

`CC(C)C[C@@H]1NC(=O)[C@H](C(C)C)N(C)C(=O)[C@H](CC(C)C)NC(=O)[C@@H](Cc2ccccc2)NC(=O)[C@H](Cc2ccccc2)NC1=O`: the entries for the “growth inhibition (GI)” value in test [1] and in test [2] were 21% and 3%, respectively.

In the case of `CC(C)C[C@@H]1NC(=O)[C@@H](CC(C)C)N(C)C(=O)[C@H](Cc2ccccc2)NC(=O)[C@H](CC(C)C)NC(=O)[C@@H](C(C)C)NC1=O`, the “growth inhibition (GI)” value in test [1] is 26%; in test [2], 38%.

For `CC(C)C[C@@H]1NC(=O)[C@H](C(C)C)N(C)C(=O)[C@@H](CC(C)C)NC(=O)[C@@H](Cc2ccccc2)NC(=O)[C@@H](Cc2ccccc2)NC1=O`, the “growth inhibition (GI)” value in test [1] is listed as 15%; in test [2] it was 6%.

Consider `CC(C)[C@@H]1NC(=O)[C@H](CC2CCCCC2)NC(=O)[C@H](COCc2ccccc2)NC(=O)[C@H](Cc2ccccc2)NC(=O)[C@@H](Cc2ccccc2)N(C)C1=O`, for which the “growth inhibition (GI)” value is listed as 40% in test [1] and 44% in test [2].

For `CC(C)C[C@@H]1NC(=O)[C@H](Cc2ccccc2)NC(=O)[C@@H](Cc2ccccc2)N(C)C(=O)[C@@H](C(C)C)NC(=O)[C@H](CC(C)C)NC1=O`, the entries for the “growth inhibition (GI)” value in test [1] and in test [2] were 55% and 4%, respectively.

Turning to `CC(C)C[C@@H]1NC(=O)[C@H](CC(C)C)NC(=O)[C@@H](Cc2ccccc2)NC(=O)[C@H](CC(C)C)NC(=O)[C@@H](C(C)C)NC1=O`, the “growth inhibition (GI)” value in test [1] is 41%; in test [2] it was 7%.

`CC(C)C[C@@H]1NC(=O)[C@@H](Cc2ccccc2)NC(=O)[C@H](CC(C)C)NC(=O)[C@@H](C(C)C)N(C)C(=O)[C@H](CC(C)C)NC1=O`: the “growth inhibition (GI)” value in test [1] stood at 36%; in test [2] it was 31%.

For the molecule `CC(C)C[C@@H]1NC(=O)[C@H](Cc2ccccc2)NC(=O)[C@H](CC(C)C)NC(=O)[C@@H](C(C)C)NC(=O)[C@@H](CC(C)C)NC1=O`, the “growth inhibition (GI)” value in test [1] was found to be 14%; in test [2], 12%.

As for `CC(C)C[C@@H]1NC(=O)[C@H](Cc2ccccc2)NC(=O)[C@@H](Cc2ccccc2)N(C)C(=O)[C@H](C(C)C)NC(=O)[C@H](CC2CCCCC2)NC1=O`, the entries for the “growth inhibition (GI)” value in test [1] and in test [2] were 44% and 21%, respectively.

`CC(C)C[C@@H]1C(=O)N[C@H](CC(C)C)C(=O)N[C@H](C(C)C)C(=O)N(C)[C@H](CC(C)C)C(=O)N[C@H](Cc2ccccc2)C(=O)N1C`: the “growth inhibition (GI)” value is reported as 6% in test [1] and 33% in test [2].

On to `CC(C)C[C@@H]1NC(=O)[C@H](C(C)C)N(C)C(=O)[C@@H](CCCCNC(=O)OCc2ccccc2)NC(=O)[C@@H](Cc2ccccc2)NC(=O)[C@H](Cc2ccccc2)NC1=O`, for which the “growth inhibition (GI)” value is on record as 65% in test [1] and 55% in test [2].

In the case of `CC(C)C[C@@H]1NC(=O)[C@H](C(C)C)N(C)C(=O)[C@@H](CCCCN)NC(=O)[C@@H](Cc2ccccc2)NC(=O)[C@H](Cc2ccccc2)NC1=O`, the “growth inhibition (GI)” value is recorded as 5% in test [1] and 8% in test [2].

On to `CC(C)[C@H]1NC(=O)[C@H](CC2CCCCC2)NC(=O)[C@H](COCc2ccccc2)NC(=O)[C@H](Cc2ccccc2)NC(=O)[C@@H](Cc2ccccc2)N(C)C1=O`, for which the “growth inhibition (GI)” value worked out at 70% in test [1] and 80% in test [2].

For the molecule `CC(C)C[C@@H]1NC(=O)[C@H](COCc2ccccc2)NC(=O)[C@@H](Cc2ccccc2)NC(=O)[C@@H](CC(C)C)NC(=O)[C@@H](C(C)C)NC1=O`, the “growth inhibition (GI)” value was found to be 30% in test [1] and 43% in test [2].

Consider `CC(C)C[C@@H]1NC(=O)[C@H](C)NC(=O)[C@H](CC(C)C)NC(=O)[C@H](CC(C)C)NC(=O)[C@H](Cc2ccccc2)NC1=O` (cyclo(ALFLL)), for which the “growth inhibition (GI)” value is recorded as 18% in test [1] and 20% in test [2].

On to `CC(C)C[C@@H]1NC(=O)[C@H](Cc2ccccc2)NC(=O)[C@H](CC(C)C)NC(=O)[C@H](C(C)C)NC(=O)[C@H](CCCCNC(=O)OCc2ccccc2)NC1=O` (cyclo(FLK(Cbz)VL)), for which the entries for the “growth inhibition (GI)” value in test [1] and in test [2] were 0% and 8%, respectively.

With `CC(C)C[C@@H]1NC(=O)[C@H](Cc2ccccc2)NC(=O)[C@@H](Cc2ccccc2)N(C)C(=O)[C@H](C(C)C)NC(=O)[C@H](CCCCNC(=O)OCc2ccccc2)NC1=O` (cyclo(FLK(Cbz)V[dNMeF])), the “growth inhibition (GI)” value in test [1] is 44%; in test [2], 0%.

As to `CC(C)C[C@@H]1NC(=O)[C@H](Cc2ccccc2)NC(=O)[C@H](CC(C)C)NC(=O)[C@@H](C(C)C)NC(=O)[C@H](CCCCNC(=O)OCc2ccccc2)NC1=O` (cyclo(FLK(Cbz)[dV]L)), the “growth inhibition (GI)” value in test [1] was found to be 0%; in test [2], 29%.

Regarding `CC(C)C[C@@H]1NC(=O)[C@H](Cc2ccccc2)NC(=O)[C@H](CC(C)C)NC(=O)[C@H](C(C)C)NC(=O)[C@H](CCCCN)NC1=O` (cyclo(FLKVL)), the “growth inhibition (GI)” value in test [1] is given as 0%; in test [2] it was 8%.

For the origin of these results see ChEMBL document CHEMBL1154122, “A comprehensive study of Sansalvamide A derivatives: The structure-activity relationships of 78 derivatives in two pancreatic cancer cell lines” (2009).
